Results reported in ChEMBL document CHEMBL3871272, “Systemic optimization and structural evaluation of quinoline derivatives as transthyretin amyloidogenesis inhibitors” (Eur J Med Chem, 2016).
pIC50: −log10 of the molar value. The source made the active and inactive calls. No cut-off for these calls is given here.

Legend:
Transthyretin [1] = target: T1, Transthyretin (Homo sapiens, UniProt P02766); test: Inhibition of wild type TTR (unknown origin) assessed as inhibition of acid-mediated amyloidogenesis by measuring fibril formation at 7.2 uM preincubated with enzyme followed by amyloidogenesis stimulation by adjusting pH to 4.4 measured after 72 hrs relative to control; set-up: scale not given: the % may be the effect or the level left
How it was run: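 WT-TTR (3.6 µM, physiological level) was preincubated with inhibitor at 7.2 or 3.6 µM. The pH was then adjusted to 4.4 to trigger fibril formation, 37 °C, 72 h. Fibrils were expressed relative to untreated WT-TTR set at 100%.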

Transthyretin [2] = target: T1, Transthyretin; test: Inhibition of wild type TTR (unknown origin) assessed as inhibition of acid-mediated amyloidogenesis by measuring fibril formation at 3.6 uM preincubated with enzyme followed by amyloidogenesis stimulation by adjusting pH to 4.4 measured after 72 hrs relative to control; set-up: scale not given: the % may be the effect or the level left
How it was run: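 WT-TTR (3.6 μM, physiological concentration) preincubated with inhibitor (3.6 or 7.2 μM), then fibril formation triggered by adjusting pH to 4.4; incubated 37 °C, 72 h. Fibril formation expressed as percent of untreated WT-TTR (100%).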

Transthyretin [3] = target: T1, Transthyretin; test: Inhibition of wild type TTR (unknown origin) assessed as inhibition of acid-mediated amyloidogenesis by measuring fibril formation preincubated with enzyme followed by amyloidogenesis stimulation by adjusting pH to 4.4 measured after 72 hrs relative to control
[4] = AUC (0 to t) in Sprague-Dawley rat at 2 mg/kg, iv administered as single dose by HPLC/MS/MS method; assay type: ADME, organism-based; conditions: in vivo
How it was run: (§1)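 Male Sprague-Dawley rats, fasted overnight, 4 animals. Single 2 mg/kg IV dose via tail vein, given as a 1 mg/mL solution in 10% DMSO, 40% PEG400 and 50% saline. Plasma was processed by vigorous mixing and centrifugation at 12,000 g for 10 min, with an internal standard added, then analysed by RP-HPLC. Parameters were calculated for each animal and averaged.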

[5] = AUC (0 to infinity) in Sprague-Dawley rat at 5 mg/kg, po administered as single dose via oral gavage by HPLC/MS/MS method; assay type: ADME, organism-based; conditions: in vivo
How it was run: as §1, with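 “overnight, 5” for “overnight, 4”, “Single 5” for “Single 2”, “mg/kg oral” for “mg/kg IV”, “dose by gavage needle,” for “dose via tail vein,”, “a 2.5” for “a 1”, “by” for “by vigorous”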

[6] = Terminal half life in Sprague-Dawley rat at 2 mg/kg, iv administered as single dose by HPLC/MS/MS method; assay type: ADME, organism-based; conditions: in vivo, read-out: beta t1/2 (converted)
How it was run: (§2)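 Male SD rats, fasted overnight, four animals, single tail-vein IV dose of 2 mg/kg. Dosing solution 1 mg/mL in 10% DMSO, 40% PEG400, 50% saline. Plasma concentrations were measured over time. Parameters were calculated per animal and averaged.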

[7] = Volume of distribution at steady state distribution in Sprague-Dawley rat at 2 mg/kg, iv administered as single dose by HPLC/MS/MS method; assay type: ADME, organism-based; conditions: in vivo, read-out: Vdss; how it was run: as §2
[8] = AUC (0 to t) in Sprague-Dawley rat at 5 mg/kg, po administered as single dose via oral gavage by HPLC/MS/MS method; assay type: ADME, organism-based; conditions: in vivo
How it was run: as §1, with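 “overnight, 5” for “overnight, 4”, “Single 5” for “Single 2”, “mg/kg oral” for “mg/kg IV”, “dose by gavage needle,” for “dose via tail vein,”, “a 2.5” for “a 1”, “by” for “by vigorous”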

[9] = Cmax in Sprague-Dawley rat at 5 mg/kg, po administered as single dose via oral gavage by HPLC/MS/MS method; assay type: ADME, organism-based; conditions: in vivo
How it was run: (§3)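 Five overnight-fasted male SD rats received a single 5 mg/kg dose by gavage needle. Dosing solution 2.5 mg/mL in 10% DMSO, 40% PEG400, 50% saline. Plasma concentration-time profiles were obtained, and parameters were calculated for each animal and then averaged.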

[10] = Cmax in Sprague-Dawley rat at 2 mg/kg, iv administered as single dose by HPLC/MS/MS method; assay type: ADME, organism-based; set-up: dose 2 mg/kg, route intravenous; conditions: in vivo; how it was run: as §2
[11] = AUC (0 to infinity) in Sprague-Dawley rat at 2 mg/kg, iv administered as single dose by HPLC/MS/MS method; assay type: ADME, organism-based; set-up: dose 2 mg/kg, time infinity, route intravenous; conditions: in vivo; how it was run: as §1
[12] = Terminal half life in Sprague-Dawley rat at 5 mg/kg, po administered as single dose via oral gavage by HPLC/MS/MS method; assay type: ADME, organism-based; conditions: in vivo, read-out: beta t1/2 (converted); how it was run: as §3
[13] = Plasma clearance in Sprague-Dawley rat at 2 mg/kg, iv administered as single dose by HPLC/MS/MS method; assay type: ADME, organism-based; how it was run: as §2
[14] = Tmax in Sprague-Dawley rat at 2 mg/kg, iv administered as single dose by HPLC/MS/MS method; assay type: ADME, organism-based; conditions: in vivo; how it was run: as §2
[15] = Tmax in Sprague-Dawley rat at 5 mg/kg, po administered as single dose via oral gavage by HPLC/MS/MS method; assay type: ADME, organism-based; conditions: in vivo; how it was run: as §3
[16] = Oral bioavailability in Sprague-Dawley rat at 5 mg/kg administered as single dose by HPLC/MS/MS method; assay type: ADME, organism-based; conditions: in vivo
How it was run: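 Bioavailability was taken from dose-normalized AUC0-∞ after oral (5 mg/kg, gavage, n=5) versus IV (2 mg/kg, tail vein, n=4) dosing in fasted male SD rats. Vehicle: 10% DMSO, 40% PEG400, 50% saline.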

[17] = system: Transthyretin (Homo sapiens), P02766 [V50M]; test: Inhibition of TTR V30M mutant (unknown origin) assessed as inhibition of acid-mediated amyloidogenesis by measuring reduction in fibril formation at 3.6 uM preincubated with enzyme followed by amyloidogenesis stimulation by adjusting pH to 4.4 measured up to 120 hrs relative to control
How it was run: (§4)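 Time-course version of the acid-mediated fibril formation assay: inhibitor at a concentration equal to the TTR tetramer (3.6 μM), preincubated with TTR, then acidified to pH 4.4. Fibril formation followed over 120 h instead of at a fixed 72 h, relative to untreated TTR.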

[18] = system: Transthyretin (Homo sapiens), P02766 [V50M]; test: Inhibition of TTR V30M mutant (unknown origin) assessed as inhibition of acid-mediated amyloidogenesis by measuring fibril formation at 7.2 uM preincubated with enzyme followed by amyloidogenesis stimulation by adjusting pH to 4.4 measured after 72 hrs relative to control; set-up: scale not given: the % may be the effect or the level left
How it was run: (§5)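 V30M-TTR (3.6 μM) preincubated with inhibitor (3.6 or 7.2 μM), then fibril formation triggered by adjusting pH to 4.4; incubated 37 °C, 72 h. Fibril formation expressed as percent of untreated V30M-TTR (100%).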

[19] = system: Transthyretin (Homo sapiens), P02766 [V50M]; test: Inhibition of TTR V30M mutant (unknown origin) assessed as inhibition of acid-mediated amyloidogenesis by measuring fibril formation at 3.6 uM preincubated with enzyme followed by amyloidogenesis stimulation by adjusting pH to 4.4 measured after 72 hrs relative to control; set-up: scale not given: the % may be the effect or the level left; how it was run: as §5
Transthyretin [20] = target: T1, Transthyretin; test: Inhibition of wild type TTR (unknown origin) assessed as inhibition of acid-mediated amyloidogenesis by measuring reduction in fibril formation at 3.6 uM preincubated with enzyme followed by amyloidogenesis stimulation by adjusting pH to 4.4 measured up to 120 hrs relative to control; how it was run: as §4
Transthyretin [21] = target: Transthyretin (Homo sapiens, UniProt P02766, V50M); test: Inhibition of TTR V30M mutant (unknown origin) assessed as inhibition of acid-mediated amyloidogenesis by measuring fibril formation preincubated with enzyme followed by amyloidogenesis stimulation by adjusting pH to 4.4 measured after 72 hrs relative to control

Cc1cc(/C=C/c2ccc3cc([N+](=O)[O-])ccc3n2)cc(C)c1O
Activity (Transthyretin [1]): 92.9%

Cc1cc(C#Cc2ccc3ccccc3n2)cc(C)c1O
Activity (Transthyretin [1]): 10.2%
Activity (Transthyretin [2]): 25.6%
pIC50 (Transthyretin [3]): 5.66

Oc1ccc(C#Cc2ccc3ccccc3n2)cc1
Activity (Transthyretin [1]): 73.9%

CC(C)c1cc(C#Cc2ccc3ccccc3n2)ccc1O
Activity (Transthyretin [1]): 97.3%

Cc1cc(C#Cc2ccc3cc([N+](=O)[O-])ccc3n2)cc(C)c1O
Activity (Transthyretin [1]): 3.6%
Activity (Transthyretin [2]): 20.9%
pIC50 (Transthyretin [3]): 5.69

Cc1cc(C#Cc2ccc3cc(N)ccc3n2)cc(C)c1O
AUC(0-t) [4]: 1330 ng·h/mL
AUC(0-inf) [5]: 232 ng·h/mL
half-life [6]: 2.71 h
Vd [7]: 1.48 L/kg
AUC(0-t) [8]: 226 ng·h/mL
Cmax [9]: 138 ng/mL
Cmax [10]: 3110 ng/mL
Activity (Transthyretin [1]): 4.8%
AUC(0-inf) [11]: 1350 ng·h/mL
half-life [12]: 1.59 h
clearance [13]: 25.1 mL/min/kg
Tmax [14]: 4.98 min
Activity (Transthyretin [2]): 17.9%
Tmax [15]: 2.45 h
bioavailability [16]: 6.89%
pIC50 (Transthyretin [3]): 5.72

Cc1cc(/C=C/c2cc3ccc(O)cc3nc2Cl)cc(C)c1O
AUC(0-t) [4]: 4510 ng·h/mL
AUC(0-inf) [5]: 3120 ng·h/mL
half-life [6]: 2.75 h
inhibition [17]: > 80%
Vd [7]: 1.13 L/kg
AUC(0-t) [8]: 2840 ng·h/mL
Cmax [9]: 665 ng/mL
Cmax [10]: 2380 ng/mL
Activity (Transthyretin [1]): 0.9%
AUC(0-inf) [11]: 4590 ng·h/mL
half-life [12]: 3.36 h
clearance [13]: 7.34 mL/min/kg
Tmax [14]: 4.98 min
Activity [18]: 5%
Activity (Transthyretin [2]): 17.7%
Activity [19]: 16.6%
inhibition (Transthyretin [20]): 7 to 23%
Tmax [15]: 0.598 h
pIC50 (Transthyretin [21]): 5.79
bioavailability [16]: 27.2%
pIC50 (Transthyretin [3]): 5.83

COc1ccc2nc(C#Cc3cc(C)c(O)c(C)c3)ccc2c1
Activity (Transthyretin [1]): 22.1%

CCc1cc(C#Cc2ccc3ccccc3n2)ccc1O
Activity (Transthyretin [1]): 99%

O=C(O)c1ccc2nc(-c3cc(Cl)cc(Cl)c3)oc2c1
Activity (Transthyretin [1]): 1%
Activity [18]: 3.2%
Activity (Transthyretin [2]): 14.8%
Activity [19]: 17%
inhibition (Transthyretin [20]): Active

CCc1cc(C#Cc2ccc3ccccc3n2)cc(CC)c1O
Activity (Transthyretin [1]): 93.4%

Cc1cc(/C=C/c2cc3ccccc3nc2Cl)cc(C)c1O
Activity (Transthyretin [1]): 2.3%
Activity (Transthyretin [2]): 33.2%

Cc1cc(C#Cc2ccc3cc(O)ccc3n2)cc(C)c1O
Activity (Transthyretin [1]): 9.6%
Activity (Transthyretin [2]): 32.1%
pIC50 (Transthyretin [3]): 5.59

Cc1cc(/C=C/c2ccc3ccccc3n2)cc(C)c1O
Activity (Transthyretin [1]): 26.3%

Cc1cc(/C=C/c2ccc3cc(N)ccc3n2)cc(C)c1O
Activity (Transthyretin [1]): 26.8%
Activity (Transthyretin [2]): 51.3%
